Experimental data published in ChEMBL document CHEMBL3808334, “Synthesis and in vitro evaluation of novel triazine analogues as anticancer agents and their interaction studies with bovine serum albumin” (Eur J Med Chem, 2016).

What was measured:
SR [1] = experiment: Growth inhibition of human SR cells assessed as cell growth at 10^-5 M incubated for 48 hrs by sulforhodamine B assay; type: functional; details: read-out: Activity
[2] = Growth inhibition of human SKOV3 cells assessed as cell growth at 10 uM incubated for 48 hrs by sulforhodamine B assay; type: functional; details: SK-OV-3, 48 h, read-out: Activity
[3] = Growth inhibition of human HOP92 cells assessed as cell growth at 10^-6 M incubated for 48 hrs by sulforhodamine B assay; type: functional; details: HOP-92, 48 h, read-out: Activity
[4] = Growth inhibition of human HCC2998 cells assessed as cell growth at 10^-5 M incubated for 48 hrs by sulforhodamine B assay; type: functional; details: HCC 2998, 48 h, read-out: Activity
Procedure, shortened: (§1)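 Cells seeded at 5,000–40,000/well according to doubling time and preincubated 24 h at 37 °C, 5% CO2. Time-zero plates were TCA-fixed. DMSO concentrate was diluted in medium with 50 µg/ml gentamicin to give five concentrations (10-fold or ½ log steps), then exposed 48 h. Cells were TCA-fixed, stained with 0.4% SRB and read at 515 nm. Percent growth was taken against time-zero and control; GI50, TGI and LC50 derived.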

NCI-H460 = experiment: Growth inhibition of human NCI-H460 cells assessed as cell growth at 10^-4 M incubated for 48 hrs by sulforhodamine B assay; type: functional; details: NCI-H460, 48 h, read-out: Activity
A549 [5] = experiment: Growth inhibition of human A549/ATCC cells assessed as cell growth at 10^-4 M incubated for 48 hrs by sulforhodamine B assay; type: functional; details: A549, 48 h, read-out: Activity
[6] = Growth inhibition of human HCT116 cells assessed as cell growth at 10^-8 M incubated for 48 hrs by sulforhodamine B assay; type: functional; details: HCT-116, 48 h, read-out: Activity; procedure, shortened: as §1
Albumin = Albumin (Bos taurus, UniProt P02769); experiment: Binding affinity to bovine serum albumin assessed as hyperchromicity in absorption spectra up to 20 uM after 5 mins by UV-visible spectroscopic analysis relative to control; type: ADME; details: cattle, isolated protein
Sequence of Albumin (P02769 whole entry): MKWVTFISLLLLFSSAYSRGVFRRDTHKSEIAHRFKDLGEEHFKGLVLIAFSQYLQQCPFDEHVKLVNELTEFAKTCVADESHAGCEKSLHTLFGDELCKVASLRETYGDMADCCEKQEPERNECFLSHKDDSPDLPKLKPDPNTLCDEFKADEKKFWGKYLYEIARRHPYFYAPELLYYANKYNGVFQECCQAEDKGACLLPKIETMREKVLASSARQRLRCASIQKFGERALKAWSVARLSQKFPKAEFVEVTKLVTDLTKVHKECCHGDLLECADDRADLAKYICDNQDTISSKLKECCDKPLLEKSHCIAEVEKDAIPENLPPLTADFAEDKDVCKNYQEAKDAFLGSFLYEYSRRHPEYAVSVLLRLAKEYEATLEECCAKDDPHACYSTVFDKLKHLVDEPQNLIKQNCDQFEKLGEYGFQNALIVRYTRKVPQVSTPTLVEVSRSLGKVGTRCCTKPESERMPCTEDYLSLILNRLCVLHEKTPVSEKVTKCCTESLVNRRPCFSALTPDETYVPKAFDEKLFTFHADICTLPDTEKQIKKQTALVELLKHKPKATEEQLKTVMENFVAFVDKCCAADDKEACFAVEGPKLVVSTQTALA
Procedure, shortened: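 UV-visible absorption titration of 10 µM BSA in 0.1 M phosphate buffer pH 7.4 with increasing compound, 0–20 µM. Compounds diluted from DMSO stocks into buffer. Spectra recorded 200–800 nm in a 1 cm quartz cell at 300 K after 5 min equilibration. The BSA band is at 279 nm; changes are compared with BSA alone.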

NCI-H23 = experiment: Growth inhibition of human NCI-H23 cells assessed as cell growth at 10^-4 M incubated for 48 hrs by sulforhodamine B assay; type: functional; details: NCI-H23, 48 h, read-out: Activity
EKVX [7] = experiment: Growth inhibition of human EKVX cells assessed as cell growth at 10^-7 M incubated for 48 hrs by sulforhodamine B assay; type: functional; details: read-out: Activity; procedure, shortened: as §1
[8] = Growth inhibition of human TK10 cells assessed as cell growth at 10^-4 M incubated for 48 hrs by sulforhodamine B assay; type: functional; details: TK-10, 48 h, read-out: Activity
[9] = Growth inhibition of human SNB75 cells assessed as cell growth at 10^-4 M incubated for 48 hrs by sulforhodamine B assay; type: functional; details: SNB-75, 48 h, read-out: Activity
HT-29 [10] = experiment: Growth inhibition of human HT-29 cells assessed as cell growth at 10^-7 M incubated for 48 hrs by sulforhodamine B assay; type: functional; details: HT-29, 48 h, read-out: Activity
SR [11] = experiment: Growth inhibition of human SR cells assessed as cell growth at 10^-4 M incubated for 48 hrs by sulforhodamine B assay; type: functional; details: read-out: Activity
[12] = Growth inhibition of human HL-60(TB) cells assessed as cell growth at 10^-5 M incubated for 48 hrs by sulforhodamine B assay; type: functional; details: HL-60, 48 h, read-out: Activity
Procedure, shortened: (§2)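 Cells plated at 5,000–40,000/well according to doubling time and preincubated 24 h at 37 °C, 5% CO₂, with time-zero plates TCA-fixed. Drugs were kept as DMSO concentrates at 400× the top concentration and diluted in medium with 50 µg/ml gentamicin. Five 10-fold or ½-log dilutions were run for 48 h, followed by SRB staining and A515. Percent growth = (Ti−Tz)/(C−Tz)×100, or (Ti−Tz)/Tz×100 when Ti<Tz.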

[13] = Growth inhibition of human HCT15 cells assessed as cell growth at 10^-8 M incubated for 48 hrs by sulforhodamine B assay; type: functional; details: HCT-15, 48 h, read-out: Activity; procedure, shortened: as §1
KM12 = experiment: Growth inhibition of human KM12 cells assessed as cell growth at 10 uM incubated for 48 hrs by sulforhodamine B assay; type: functional; details: KM12, 48 h, read-out: Activity
[14] = Growth inhibition of human prostate cancer cells incubated for 48 hrs by sulforhodamine B assay; type: functional; details: Cancer cell lines; for CC50: read-out: LC50 (the source's name)
[15] = Growth inhibition of human OVCAR3 cells assessed as cell growth at 10^-8 M incubated for 48 hrs by sulforhodamine B assay; type: functional; details: OVCAR-3, 48 h, read-out: Activity
[16] = Growth inhibition of human Caki1 cells assessed as cell growth at 10^-6 M incubated for 48 hrs by sulforhodamine B assay; type: functional; details: CAKI-1, 48 h, read-out: Activity; procedure, shortened: as §1
A549 [17] = experiment: Growth inhibition of human A549/ATCC cells assessed as cell growth at 10^-7 M incubated for 48 hrs by sulforhodamine B assay; type: functional; details: A549, 48 h, read-out: Activity
Procedure, shortened: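 Five-dose assay: five concentrations from 10-fold or ½-log serial dilutions. Cells are plated at 5,000–40,000 per well according to doubling time, grown 24 h, then exposed 48 h at 37 °C, 5% CO₂. Fixed with cold 50% TCA (final addition) for 60 min at 4 °C and stained with 0.4% SRB in 1% acetic acid. Bound dye is solubilized in 10 mM Tris base and read at 515 nm. GI₅₀ is where [(Ti−Tz)/(C−Tz)]×100 = 50, with a time-zero plate as Tz.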

[18] = Growth inhibition of human RXF393 cells assessed as cell growth at 10^-8 M incubated for 48 hrs by sulforhodamine B assay; type: functional; details: RXF 393, 48 h, read-out: Activity
EKVX [19] = experiment: Growth inhibition of human EKVX cells assessed as cell growth at 10^-8 M incubated for 48 hrs by sulforhodamine B assay; type: functional; details: read-out: Activity; procedure, shortened: as §1
HT-29 [20] = experiment: Growth inhibition of human HT-29 cells assessed as cell growth at 10^-4 M incubated for 48 hrs by sulforhodamine B assay; type: functional; details: HT-29, 48 h, read-out: Activity
[21] = Growth inhibition of human SF539 cells assessed as cell growth at 10^-6 M incubated for 48 hrs by sulforhodamine B assay; type: functional; details: SF-539, 48 h, read-out: Activity
SK-MEL-28 = experiment: Growth inhibition of human SK-MEL-28 cells assessed as cell growth at 10^-5 M incubated for 48 hrs by sulforhodamine B assay; type: functional; details: SK-MEL-28, 48 h, read-out: Activity
[22] = Growth inhibition of human SW620 cells assessed as cell growth at 10^-6 M incubated for 48 hrs by sulforhodamine B assay; type: functional; details: SW-620, 48 h, read-out: Activity
[23] = Growth inhibition of human HL-60(TB) cells assessed as cell growth at 10^-4 M incubated for 48 hrs by sulforhodamine B assay; type: functional; details: HL-60, 48 h, read-out: Activity; procedure, shortened: as §2

Compound: c1ccc(-c2nc(Nc3ccc(-c4nc5ccccc5[nH]4)cc3)nc(N3CCOCC3)n2)cc1
- growth at 10 µM (SR [1]): -26%
- growth at 10 µM [2]: -30.3%
- growth at 1 µM [3]: 70%
- growth at 10 µM [4]: -62%
- growth at 100 µM (NCI-H460): -78%
- growth at 100 µM (A549 [5]): -64%
- growth at 0.01 µM [6]: 99%
- Activity (Albumin): 72.27%
- growth at 100 µM (NCI-H23): -51%
- growth at 0.1 µM (EKVX [7]): 88%
- growth at 100 µM [8]: -94%
- growth at 100 µM [9]: -90%
- growth at 0.1 µM (HT-29 [10]): 108%
- growth at 100 µM (SR [11]): -28%
- growth at 10 µM [12]: -44%
- growth at 0.01 µM [13]: 96%
- growth at 10 µM (KM12): -76.6%
- GI50 [14]: 1.51 µM
- TGI [14]: 3.07 µM
- CC50 [14]: 6.25 µM
- growth at 0.01 µM [15]: 105%
- growth at 1 µM [16]: 68%
- growth at 0.1 µM (A549 [17]): 97%
- growth at 0.01 µM [18]: 97%
- growth at 0.01 µM (EKVX [19]): 92%
- growth at 100 µM (HT-29 [20]): -76%
- growth at 1 µM [21]: 74%
- growth at 10 µM (SK-MEL-28): -86%
- growth at 1 µM [22]: 39%
- growth at 100 µM [23]: -56%

Compound: Clc1ccc(-c2nc(Nc3ccc(-c4nc5ccccc5[nH]4)cc3)nc(N3CCOCC3)n2)cc1
- growth at 10 µM (SR [1]): -21%
- growth at 10 µM [2]: -89.9%
- growth at 1 µM [3]: 68%
- growth at 10 µM [4]: -57%
- growth at 100 µM (NCI-H460): -33%
- growth at 100 µM (A549 [5]): -53%
- growth at 0.01 µM [6]: 99%
- Activity (Albumin): 97.67%
- growth at 100 µM (NCI-H23): -27%
- growth at 0.1 µM (EKVX [7]): 87%
- growth at 100 µM [8]: -67%
- growth at 100 µM [9]: -26%
- growth at 0.1 µM (HT-29 [10]): 99%
- growth at 100 µM (SR [11]): 5%
- growth at 10 µM [12]: -71%
- growth at 0.01 µM [13]: 96%
- growth at 10 µM (KM12): -91.3%
- GI50 [14]: 0.41 µM
- TGI [14]: 1.49 µM
- CC50 [14]: 4.33 µM
- growth at 0.01 µM [15]: 99%
- growth at 1 µM [16]: 76%
- growth at 0.1 µM (A549 [17]): 99%
- growth at 0.01 µM [18]: 100%
- growth at 0.01 µM (EKVX [19]): 90%
- growth at 100 µM (HT-29 [20]): -42%
- growth at 1 µM [21]: 31%
- growth at 10 µM (SK-MEL-28): -81%
- growth at 1 µM [22]: -72%
- growth at 100 µM [23]: -45%

Compound: Fc1ccc(-c2nc(Nc3ccc(-c4nc5ccccc5[nH]4)cc3)nc(N3CCOCC3)n2)cc1
- growth at 10 µM (SR [1]): -15%
- growth at 10 µM [2]: 19.6%
- growth at 1 µM [3]: 90%
- growth at 10 µM [4]: 4%
- growth at 100 µM (NCI-H460): -39%
- growth at 0.01 µM [6]: 90%
- Activity (Albumin): 86.8%
- growth at 100 µM (NCI-H23): -15%
- growth at 0.1 µM (EKVX [7]): 91%
- growth at 100 µM [8]: -27%
- growth at 100 µM [9]: -33%
- growth at 0.1 µM (HT-29 [10]): 96%
- growth at 100 µM (SR [11]): 1%
- growth at 10 µM [12]: -27%
- growth at 0.01 µM [13]: 97%
- growth at 10 µM (KM12): 12.4%
- GI50 [14]: 3.46 µM
- TGI [14]: 6.66 µM
- CC50 [14]: > 100 µM
- growth at 0.01 µM [15]: 102%
- growth at 1 µM [16]: 87%
- growth at 0.1 µM (A549 [17]): 100%
- growth at 0.01 µM [18]: 102%
- growth at 0.01 µM (EKVX [19]): 93%
- growth at 100 µM (HT-29 [20]): -43%
- growth at 1 µM [21]: 80%
- growth at 10 µM (SK-MEL-28): -49%
- growth at 1 µM [22]: 100%
- growth at 100 µM [23]: -20%

Compound: c1ccc2[nH]c(-c3ccc(Nc4nc(N5CCCCC5)nc(N5CCOCC5)n4)cc3)nc2c1
- growth at 10 µM (SR [1]): -14%
- growth at 10 µM [2]: 22.5%
- growth at 1 µM [3]: 95%
- growth at 10 µM [4]: 9%
- growth at 100 µM (NCI-H460): -45%
- growth at 100 µM (A549 [5]): -12%
- growth at 0.01 µM [6]: 100%
- Activity (Albumin): 72.31%
- growth at 100 µM (NCI-H23): -26%
- growth at 0.1 µM (EKVX [7]): 93%
- growth at 100 µM [8]: -32%
- growth at 100 µM [9]: -33%
- growth at 0.1 µM (HT-29 [10]): 105%
- growth at 100 µM (SR [11]): -11%
- growth at 10 µM [12]: -31%
- growth at 0.01 µM [13]: 95%
- growth at 10 µM (KM12): 14.3%
- GI50 [14]: 3.67 µM
- TGI [14]: 9.13 µM
- CC50 [14]: > 100 µM
- growth at 0.01 µM [15]: 103%
- growth at 1 µM [16]: 87%
- growth at 0.1 µM (A549 [17]): 96%
- growth at 0.01 µM [18]: 96%
- growth at 0.01 µM (EKVX [19]): 93%
- growth at 100 µM (HT-29 [20]): -46%
- growth at 1 µM [21]: 89%
- growth at 10 µM (SK-MEL-28): -57%
- growth at 1 µM [22]: 96%
- growth at 100 µM [23]: -22%
